How the values were obtained:
[1] = molecular target: T1, ATP-dependent translocase ABCB1 (Homo sapiens, UniProt P08183); experiment: Inhibition of ABCB1
[2] = molecular target: T2, Broad substrate specificity ATP-binding cassette transporter ABCG2 (Homo sapiens, UniProt Q9UNQ0); experiment: Inhibition of ABCG2
T2 sequence (Q9UNQ0 whole entry): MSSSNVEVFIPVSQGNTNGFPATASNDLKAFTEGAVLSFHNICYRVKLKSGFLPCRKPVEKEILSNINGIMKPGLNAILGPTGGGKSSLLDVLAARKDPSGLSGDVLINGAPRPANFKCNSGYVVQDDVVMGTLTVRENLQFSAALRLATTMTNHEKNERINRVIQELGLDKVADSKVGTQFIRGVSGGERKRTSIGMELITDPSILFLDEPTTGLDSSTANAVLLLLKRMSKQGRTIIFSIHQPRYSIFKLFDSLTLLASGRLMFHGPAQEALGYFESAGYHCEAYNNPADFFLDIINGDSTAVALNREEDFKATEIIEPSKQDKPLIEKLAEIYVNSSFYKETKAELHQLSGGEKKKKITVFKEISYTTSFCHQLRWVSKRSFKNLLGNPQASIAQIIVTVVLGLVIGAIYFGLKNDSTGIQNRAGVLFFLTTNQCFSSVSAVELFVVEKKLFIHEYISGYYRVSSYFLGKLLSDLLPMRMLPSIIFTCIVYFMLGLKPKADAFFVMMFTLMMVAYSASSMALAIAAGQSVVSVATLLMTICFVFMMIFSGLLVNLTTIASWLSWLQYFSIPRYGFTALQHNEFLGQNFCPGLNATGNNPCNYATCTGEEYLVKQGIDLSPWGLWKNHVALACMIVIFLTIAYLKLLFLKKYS

[3] = molecular target: T1, ATP-dependent translocase ABCB1; experiment: Inhibition of ABCB1-mediated [3H]vinblastine transportation in human Caco-2 cells; assay type: cell-based
Outline: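 Caco-2 monolayers grown 21 days (TEER >800 Ω × cm²). 20 nM [3H]vinblastine added to the basolateral side with or without compound (200 nM–400 µM) for 120 min at 37 °C. Appearance on the apical side measured by scintillation counting. IC50 from nonlinear fit. Mean of three experiments, triplicate samples.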

ABCG2 = molecular target: T3, ABCG2 (Homo sapiens, UniProt Q9UNQ0); experiment: Inhibition of ABCG2 in human Caco-2 cells assessed as [3H]mithoxatrone accumulation at 100 uM; assay type: cell-based; details: probe [3H]mithoxatrone
T3 sequence (Q9UNQ0 whole entry): T2 sequence (Q9UNQ0 whole entry)
Outline: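 Caco-2 monolayers grown 21 days (TEER >800 Ω × cm²). 20 nM [3H]mitoxantrone added basolaterally with or without compound at 100 µM, 120 min at 37 °C. Apical appearance measured by scintillation counting. Result is % inhibition from the radioactivity difference with and without compound.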

[4] = molecular target: T4, 5-hydroxytryptamine receptor 1A (Homo sapiens, UniProt P08908); experiment: Displacement of [3H]8-OH-DPAT from human cloned 5-HT1A receptor expressed in human HeLa cells; assay type: cell-based
T4 sequence (P08908 whole entry): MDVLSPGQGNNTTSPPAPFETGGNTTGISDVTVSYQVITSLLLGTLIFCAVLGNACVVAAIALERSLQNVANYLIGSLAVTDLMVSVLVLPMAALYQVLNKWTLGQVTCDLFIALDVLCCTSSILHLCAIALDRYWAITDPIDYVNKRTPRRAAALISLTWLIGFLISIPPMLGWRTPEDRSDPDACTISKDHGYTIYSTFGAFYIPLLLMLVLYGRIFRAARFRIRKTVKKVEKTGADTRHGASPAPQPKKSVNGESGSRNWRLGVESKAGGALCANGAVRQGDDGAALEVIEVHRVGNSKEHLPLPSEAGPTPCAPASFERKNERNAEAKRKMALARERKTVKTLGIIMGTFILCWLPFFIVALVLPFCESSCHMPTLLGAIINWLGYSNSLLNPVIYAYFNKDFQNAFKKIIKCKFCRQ
Outline: (§1)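 Compounds at 0.1 nM–10 µM in 50 mM Tris-HCl pH 7.4, 5 mM MgSO4, 120 min at 37 °C. Filtered on PEI-soaked GF/C. Nonspecific binding with 10 µM 8-OH-DPAT. […] Mean of three experiments, triplicate samples.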

Caco-2 = experiment: Ratio of apparent permeability from basolateral to apical over apical to basolateral side of human Caco-2 cells after 120 mins by UV-visible spectroscopy; details: caco-2, 2 h
[5] = molecular target: T1, ATP-dependent translocase ABCB1; experiment: Inhibition of ABCB1 in human Caco-2 cells assessed as ATPase activation at 100 uM after 2 hrs; assay type: cell-based; details: caco-2, 2 h
Outline: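 Caco-2 cells seeded at 2 × 10⁴ cells/well and held overnight at 37 °C, 5% CO2. Exposed to compound in complete medium for 2 h at 37 °C. Cells then lysed and ATP read by luciferase luminescence after 10 min dark adaptation. Tested at 100 µM; a positive response is reported as a percentage.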

[6] = molecular target: T1, ATP-dependent translocase ABCB1; experiment: Inhibition of ABCB1 transfected in MDCK cells assessed as increase in calcein-AM accumulation; assay type: cell-based
D(2) dopamine receptor [7] = molecular target: T5, D(2) dopamine receptor (Homo sapiens, UniProt P14416); experiment: Displacement of [3H]spiroperidol from human cloned dopaminergic D2 receptor expressed in rat C6 cells; assay type: cell-based
D(2) dopamine receptor [8] = molecular target: T5, D(2) dopamine receptor; experiment: Displacement of [3H]spiroperidol from human cloned dopaminergic D2 receptor expressed in rat C6 cells at 10 uM; assay type: cell-based
Outline: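 Buffer was 50 mM Tris, 10 mM MgCl2, 1 mM EDTA, pH 7.4. Incubated 60 min at 27 °C, then filtered on PEI-soaked GF/C. Nonspecific binding with 10 µM haloperidol.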

[9] = molecular target: T6, 5-hydroxytryptamine receptor 1A (Homo sapiens) (UniProt P08908); experiment: Displacement of [3H]8-OH-DPAT from human cloned 5-HT1A receptor expressed in human HeLa cells at 10 uM; assay type: cell-based; outline: as §1
T6 sequence (whole entry): T4 sequence (P08908 whole entry)

T1 sequence (P08183 whole entry): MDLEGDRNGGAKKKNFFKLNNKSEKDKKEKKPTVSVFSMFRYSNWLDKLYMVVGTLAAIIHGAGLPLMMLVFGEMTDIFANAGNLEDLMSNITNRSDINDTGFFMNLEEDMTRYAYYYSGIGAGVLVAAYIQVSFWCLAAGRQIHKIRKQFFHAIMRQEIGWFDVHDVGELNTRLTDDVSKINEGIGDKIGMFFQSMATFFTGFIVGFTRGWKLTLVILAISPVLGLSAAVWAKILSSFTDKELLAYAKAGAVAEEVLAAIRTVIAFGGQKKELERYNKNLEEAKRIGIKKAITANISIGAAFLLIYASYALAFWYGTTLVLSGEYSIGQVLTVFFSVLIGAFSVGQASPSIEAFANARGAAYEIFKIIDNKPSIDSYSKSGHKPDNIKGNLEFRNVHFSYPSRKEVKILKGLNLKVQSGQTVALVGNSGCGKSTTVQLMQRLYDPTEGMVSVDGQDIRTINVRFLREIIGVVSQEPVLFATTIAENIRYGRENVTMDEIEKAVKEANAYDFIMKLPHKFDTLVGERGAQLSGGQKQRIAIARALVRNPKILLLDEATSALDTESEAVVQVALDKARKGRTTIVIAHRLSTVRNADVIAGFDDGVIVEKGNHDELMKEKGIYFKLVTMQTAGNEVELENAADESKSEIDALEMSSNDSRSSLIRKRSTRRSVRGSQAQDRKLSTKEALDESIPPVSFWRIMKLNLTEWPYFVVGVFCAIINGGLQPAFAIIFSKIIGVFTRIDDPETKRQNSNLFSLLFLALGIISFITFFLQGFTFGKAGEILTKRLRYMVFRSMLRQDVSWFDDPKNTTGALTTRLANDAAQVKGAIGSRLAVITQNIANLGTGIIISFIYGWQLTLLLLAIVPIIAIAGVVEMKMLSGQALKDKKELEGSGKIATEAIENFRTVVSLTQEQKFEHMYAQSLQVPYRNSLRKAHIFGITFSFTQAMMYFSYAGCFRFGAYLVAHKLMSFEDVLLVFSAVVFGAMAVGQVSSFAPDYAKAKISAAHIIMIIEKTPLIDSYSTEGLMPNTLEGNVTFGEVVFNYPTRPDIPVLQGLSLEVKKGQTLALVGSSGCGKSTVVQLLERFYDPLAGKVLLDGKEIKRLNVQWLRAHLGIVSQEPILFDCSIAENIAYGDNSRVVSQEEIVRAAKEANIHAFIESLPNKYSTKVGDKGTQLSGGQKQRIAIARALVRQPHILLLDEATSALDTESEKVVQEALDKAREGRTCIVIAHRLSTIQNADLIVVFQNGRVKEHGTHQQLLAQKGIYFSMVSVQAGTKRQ
T5 sequence (P14416 whole entry): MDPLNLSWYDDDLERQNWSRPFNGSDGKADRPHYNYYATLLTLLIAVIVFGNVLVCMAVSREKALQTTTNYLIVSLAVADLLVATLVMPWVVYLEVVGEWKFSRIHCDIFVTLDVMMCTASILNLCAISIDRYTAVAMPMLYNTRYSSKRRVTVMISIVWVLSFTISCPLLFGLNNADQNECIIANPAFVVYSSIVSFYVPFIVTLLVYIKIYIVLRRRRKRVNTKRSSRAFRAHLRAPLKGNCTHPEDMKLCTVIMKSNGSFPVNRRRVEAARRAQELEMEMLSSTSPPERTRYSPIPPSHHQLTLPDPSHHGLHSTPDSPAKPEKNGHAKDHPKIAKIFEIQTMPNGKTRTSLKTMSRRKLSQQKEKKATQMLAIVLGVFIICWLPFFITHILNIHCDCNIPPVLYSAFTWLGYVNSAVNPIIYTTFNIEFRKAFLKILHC

Row | SMILES | IC50 [1] | IC50 [2] | IC50 [3] | inhibition at 100 µM (ABCG2) | Ki [4] | Ratio (Caco-2) | Activity [5] | IC50 [6] | Ki (D(2) dopamine receptor [7]) | inhibition (D(2) dopamine receptor [8]) | inhibition [9]
1 | COc1cccc(CCc2ccccc2OCc2ccc(OC)c(OC)c2)c1 | 650 nM | 150000 nM |  |  |  |  |  |  |  |  | 
2 | COc1cccc(CCc2ccccc2OCCCCN2CCN(c3ncccn3)CC2)c1 |  |  | 200 nM | 16% | 558 nM | 8.2 | Not Active | 1170 nM | 854 nM |  | 
3 | COc1cccc(CCc2ccccc2OCCCCN2CCN(c3cccc(C(F)(F)F)c3)CC2)c1 |  |  | 750 nM | 24% | > 5000 nM | 4.4 | Not Active | 1790 nM | > 1000 nM | 27% | 36%
4 | COc1cccc(CCc2ccccc2NCc2cccc(OC)c2OC)c1 | 85 nM | 1500 nM |  |  |  |  |  |  |  |  | 
